≈ marks a conversion by molar mass, not a printed value.
Tested on: Staphylococcus aureus
Experiment: Antibacterial activity against methicillin-susceptible beta-lactamase positive Staphylococcus aureus using 5x10^5 CFU/ml standard inoculum after 24 hrs by broth microdilution method
Type: functional
In short: (§1)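 Clinical MSSA isolates previously typed by Bla (25 type A, 15 type B, 45 type C, 13 blaZ-negative), with TX0117, ATCC 29213 and ATCC 25923 as controls. Broth microdilution per CLSI, read at 24 h. Standard (~5 × 10^5 CFU/ml) or high (~5 × 10^7 CFU/ml) inoculum set by OD, CFU/ml checked at random. MIC90 and geometric mean MIC per group, compared by Mann-Whitney test.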

SMILES	MIC [mg/L]	MIC90 [mg/L]
CO/N=C(\C(=O)N[C@@H]1C(=O)N2C(C(=O)O)=C(CSc3nc(=O)c(O)nn3C)CS[C@H]12)c1csc(N)n1 [CEFTRIAXONE]	2.9 (≈ 5.23 µM)	4 (≈ 7.21 µM)
Nc1nc(/C(=N/O)C(=O)N[C@@H]2C(=O)N3C(C(=O)O)=C(/C=C4\CCN([C@@H]5CCNC5)C4=O)CS[C@H]23)ns1 [CEFTOBIPROLE]	0.4 (≈ 0.748 µM)	0.5 (≈ 0.935 µM)
CC(=O)OCC1=C(C(=O)O)N2C(=O)[C@@H](NC(=O)Cc3cccs3)[C@H]2SC1 [CEPHALOTHIN]	0.5 (≈ 1.26 µM)	1 (≈ 2.52 µM)

More lines, now with the values ahead:

MIC [mg/L]	MIC90 [mg/L]	SMILES
3.9 (≈ 11.2 µM)	4 (≈ 11.5 µM)	CC1=C(C(=O)O)N2C(=O)[C@@H](NC(=O)[C@H](N)c3ccccc3)[C@H]2SC1 [CEPHALEXIN ANHYDROUS]
0.4 (≈ 0.965 µM)	0.5 (≈ 1.21 µM)	CCOc1ccc2ccccc2c1C(=O)N[C@@H]1C(=O)N2[C@@H]1SC(C)(C)[C@@H]2C(=O)O [NAFCILLIN]

Tested on: Staphylococcus aureus
Experiment: Antibacterial activity against methicillin-susceptible beta-lactamase positive Staphylococcus aureus using 5x10^7 CFU/ml high inoculum after 24 hrs by broth microdilution method
Type: functional
In short: as §1

SMILES	MIC [mg/L]	MIC90 [mg/L]
CO/N=C(\C(=O)N[C@@H]1C(=O)N2C(C(=O)O)=C(CSc3nc(=O)c(O)nn3C)CS[C@H]12)c1csc(N)n1 [CEFTRIAXONE]	3.4 (≈ 6.13 µM)	4 (≈ 7.21 µM)
Nc1nc(/C(=N/O)C(=O)N[C@@H]2C(=O)N3C(C(=O)O)=C(/C=C4\CCN([C@@H]5CCNC5)C4=O)CS[C@H]23)ns1 [CEFTOBIPROLE]	0.7 (≈ 1.31 µM)	1 (≈ 1.87 µM)
CC(=O)OCC1=C(C(=O)O)N2C(=O)[C@@H](NC(=O)Cc3cccs3)[C@H]2SC1 [CEPHALOTHIN]	1.9 (≈ 4.79 µM)	8 (≈ 20.2 µM)

The next lines start with the values.

MIC [mg/L]	MIC90 [mg/L]	SMILES
1 (≈ 2.36 µM)	1 (≈ 2.36 µM)	CO/N=C(\C(=O)N[C@@H]1C(=O)N2C(C(=O)O)=C(COC(N)=O)CS[C@H]12)c1ccco1 [CEFUROXIME]
10.7 (≈ 30.8 µM)	32 (≈ 92.1 µM)	CC1=C(C(=O)O)N2C(=O)[C@@H](NC(=O)[C@H](N)c3ccccc3)[C@H]2SC1 [CEPHALEXIN ANHYDROUS]
0.7 (≈ 1.69 µM)	1 (≈ 2.41 µM)	CCOc1ccc2ccccc2c1C(=O)N[C@@H]1C(=O)N2[C@@H]1SC(C)(C)[C@@H]2C(=O)O [NAFCILLIN]

Tested on: Staphylococcus aureus
Experiment: Antibacterial activity against methicillin-susceptible Bla-producing Staphylococcus aureus type A using 5x10^5 CFU/ml standard inoculum after 24 hrs by broth microdilution method
Type: functional
In short: as §1

SMILES	MIC [mg/L]	MIC90 [mg/L]
CC1=C(C(=O)O)N2C(=O)[C@@H](NC(=O)[C@H](N)c3ccccc3)[C@H]2SC1 [CEPHALEXIN ANHYDROUS]	4.6 (≈ 13.2 µM)	8 (≈ 23 µM)
Nc1nc(/C(=N/O)C(=O)N[C@@H]2C(=O)N3C(C(=O)O)=C(/C=C4\CCN([C@@H]5CCNC5)C4=O)CS[C@H]23)ns1 [CEFTOBIPROLE]	0.4 (≈ 0.748 µM)	0.5 (≈ 0.935 µM)
CC(=O)OCC1=C(C(=O)O)N2C(=O)[C@@H](NC(=O)Cc3cccs3)[C@H]2SC1 [CEPHALOTHIN]	0.4 (≈ 1.01 µM)	0.5 (≈ 1.26 µM)

Tested on: Staphylococcus aureus
Experiment: Antibacterial activity against methicillin-susceptible Bla-producing Staphylococcus aureus type B using 5x10^5 CFU/ml standard inoculum after 24 hrs by broth microdilution method
Type: functional
In short: as §1

SMILES	MIC [mg/L]	MIC90 [mg/L]
CC1=C(C(=O)O)N2C(=O)[C@@H](NC(=O)[C@H](N)c3ccccc3)[C@H]2SC1 [CEPHALEXIN ANHYDROUS]	3.3 (≈ 9.5 µM)	4 (≈ 11.5 µM)
Nc1nc(/C(=N/O)C(=O)N[C@@H]2C(=O)N3C(C(=O)O)=C(/C=C4\CCN([C@@H]5CCNC5)C4=O)CS[C@H]23)ns1 [CEFTOBIPROLE]	0.5 (≈ 0.935 µM)	0.5 (≈ 0.935 µM)
CC(=O)OCC1=C(C(=O)O)N2C(=O)[C@@H](NC(=O)Cc3cccs3)[C@H]2SC1 [CEPHALOTHIN]	0.5 (≈ 1.26 µM)	1 (≈ 2.52 µM)

Tested on: Staphylococcus aureus
Experiment: Antibacterial activity against methicillin-susceptible beta-lactamase negative Staphylococcus aureus using 5x10^7 CFU/ml high inoculum after 24 hrs by broth microdilution method
Type: functional
In short: as §1

SMILES	MIC [mg/L]	MIC90 [mg/L]
CO/N=C(\C(=O)N[C@@H]1C(=O)N2C(C(=O)O)=C(CSc3nc(=O)c(O)nn3C)CS[C@H]12)c1csc(N)n1 [CEFTRIAXONE]	3.1 (≈ 5.59 µM)	4 (≈ 7.21 µM)
Nc1nc(/C(=N/O)C(=O)N[C@@H]2C(=O)N3C(C(=O)O)=C(/C=C4\CCN([C@@H]5CCNC5)C4=O)CS[C@H]23)ns1 [CEFTOBIPROLE]	0.3 (≈ 0.561 µM)	0.5 (≈ 0.935 µM)
CC(=O)OCC1=C(C(=O)O)N2C(=O)[C@@H](NC(=O)Cc3cccs3)[C@H]2SC1 [CEPHALOTHIN]	0.3 (≈ 0.757 µM)	0.5 (≈ 1.26 µM)

Next, values leading:

MIC [mg/L]	MIC90 [mg/L]	SMILES
1 (≈ 2.36 µM)	1 (≈ 2.36 µM)	CO/N=C(\C(=O)N[C@@H]1C(=O)N2C(C(=O)O)=C(COC(N)=O)CS[C@H]12)c1ccco1 [CEFUROXIME]
3.1 (≈ 8.92 µM)	4 (≈ 11.5 µM)	CC1=C(C(=O)O)N2C(=O)[C@@H](NC(=O)[C@H](N)c3ccccc3)[C@H]2SC1 [CEPHALEXIN ANHYDROUS]
0.7 (≈ 1.69 µM)	1 (≈ 2.41 µM)	CCOc1ccc2ccccc2c1C(=O)N[C@@H]1C(=O)N2[C@@H]1SC(C)(C)[C@@H]2C(=O)O [NAFCILLIN]

Tested on: Staphylococcus aureus
Experiment: Antibacterial activity against methicillin-susceptible beta-lactamase negative Staphylococcus aureus using 5x10^5 CFU/ml standard inoculum after 24 hrs by broth microdilution method
Type: functional
In short: as §1

SMILES	MIC [mg/L]	MIC90 [mg/L]
CO/N=C(\C(=O)N[C@@H]1C(=O)N2C(C(=O)O)=C(CSc3nc(=O)c(O)nn3C)CS[C@H]12)c1csc(N)n1 [CEFTRIAXONE]	3.1 (≈ 5.59 µM)	4 (≈ 7.21 µM)
Nc1nc(/C(=N/O)C(=O)N[C@@H]2C(=O)N3C(C(=O)O)=C(/C=C4\CCN([C@@H]5CCNC5)C4=O)CS[C@H]23)ns1 [CEFTOBIPROLE]	0.3 (≈ 0.561 µM)	0.5 (≈ 0.935 µM)
CC(=O)OCC1=C(C(=O)O)N2C(=O)[C@@H](NC(=O)Cc3cccs3)[C@H]2SC1 [CEPHALOTHIN]	0.3 (≈ 0.757 µM)	0.5 (≈ 1.26 µM)

Continued, values first:

MIC [mg/L]	MIC90 [mg/L]	SMILES
2.5 (≈ 7.2 µM)	4 (≈ 11.5 µM)	CC1=C(C(=O)O)N2C(=O)[C@@H](NC(=O)[C@H](N)c3ccccc3)[C@H]2SC1 [CEPHALEXIN ANHYDROUS]
0.4 (≈ 0.965 µM)	0.5 (≈ 1.21 µM)	CCOc1ccc2ccccc2c1C(=O)N[C@@H]1C(=O)N2[C@@H]1SC(C)(C)[C@@H]2C(=O)O [NAFCILLIN]

Tested on: Staphylococcus aureus
Experiment: Antibacterial activity against methicillin-susceptible Bla-producing Staphylococcus aureus type A using 5x10^7 CFU/ml high inoculum after 24 hrs by broth microdilution method
Type: functional
In short: as §1

SMILES	MIC [mg/L]	MIC90 [mg/L]
CC1=C(C(=O)O)N2C(=O)[C@@H](NC(=O)[C@H](N)c3ccccc3)[C@H]2SC1 [CEPHALEXIN ANHYDROUS]	10.6 (≈ 30.5 µM)	32 (≈ 92.1 µM)
Nc1nc(/C(=N/O)C(=O)N[C@@H]2C(=O)N3C(C(=O)O)=C(/C=C4\CCN([C@@H]5CCNC5)C4=O)CS[C@H]23)ns1 [CEFTOBIPROLE]	0.7 (≈ 1.31 µM)	1 (≈ 1.87 µM)
CC(=O)OCC1=C(C(=O)O)N2C(=O)[C@@H](NC(=O)Cc3cccs3)[C@H]2SC1 [CEPHALOTHIN]	2 (≈ 5.04 µM)	8 (≈ 20.2 µM)

Tested on: Staphylococcus aureus
Experiment: Antibacterial activity against methicillin-susceptible Bla-producing Staphylococcus aureus type B using 5x10^7 CFU/ml high inoculum after 24 hrs by broth microdilution method
Type: functional
In short: as §1

SMILES	MIC [mg/L]	MIC90 [mg/L]
CC1=C(C(=O)O)N2C(=O)[C@@H](NC(=O)[C@H](N)c3ccccc3)[C@H]2SC1 [CEPHALEXIN ANHYDROUS]	14.7 (≈ 42.3 µM)	64 (≈ 184 µM)
Nc1nc(/C(=N/O)C(=O)N[C@@H]2C(=O)N3C(C(=O)O)=C(/C=C4\CCN([C@@H]5CCNC5)C4=O)CS[C@H]23)ns1 [CEFTOBIPROLE]	0.7 (≈ 1.31 µM)	2 (≈ 3.74 µM)
CC(=O)OCC1=C(C(=O)O)N2C(=O)[C@@H](NC(=O)Cc3cccs3)[C@H]2SC1 [CEPHALOTHIN]	1.3 (≈ 3.28 µM)	4 (≈ 10.1 µM)

Tested on: Staphylococcus aureus
Experiment: Antibacterial activity against methicillin-susceptible Bla-producing Staphylococcus aureus type C using 5x10^7 CFU/ml high inoculum after 24 hrs by broth microdilution method
Type: functional
In short: as §1

SMILES	MIC [mg/L]	MIC90 [mg/L]
CC1=C(C(=O)O)N2C(=O)[C@@H](NC(=O)[C@H](N)c3ccccc3)[C@H]2SC1 [CEPHALEXIN ANHYDROUS]	6.6 (≈ 19 µM)	16 (≈ 46.1 µM)
Nc1nc(/C(=N/O)C(=O)N[C@@H]2C(=O)N3C(C(=O)O)=C(/C=C4\CCN([C@@H]5CCNC5)C4=O)CS[C@H]23)ns1 [CEFTOBIPROLE]	0.7 (≈ 1.31 µM)	1 (≈ 1.87 µM)
CC(=O)OCC1=C(C(=O)O)N2C(=O)[C@@H](NC(=O)Cc3cccs3)[C@H]2SC1 [CEPHALOTHIN]	3 (≈ 7.57 µM)	8 (≈ 20.2 µM)

Tested on: Staphylococcus aureus
Experiment: Antibacterial activity against methicillin-susceptible Bla-producing Staphylococcus aureus type C using 5x10^5 CFU/ml standard inoculum after 24 hrs by broth microdilution method
Type: functional
In short: as §1

SMILES	MIC [mg/L]	MIC90 [mg/L]
CC1=C(C(=O)O)N2C(=O)[C@@H](NC(=O)[C@H](N)c3ccccc3)[C@H]2SC1 [CEPHALEXIN ANHYDROUS]	3.8 (≈ 10.9 µM)	4 (≈ 11.5 µM)
Nc1nc(/C(=N/O)C(=O)N[C@@H]2C(=O)N3C(C(=O)O)=C(/C=C4\CCN([C@@H]5CCNC5)C4=O)CS[C@H]23)ns1 [CEFTOBIPROLE]	0.5 (≈ 0.935 µM)	0.5 (≈ 0.935 µM)
CC(=O)OCC1=C(C(=O)O)N2C(=O)[C@@H](NC(=O)Cc3cccs3)[C@H]2SC1 [CEPHALOTHIN]	0.6 (≈ 1.51 µM)	1 (≈ 2.52 µM)
